CCR6 antag – antagonists of human CCR6 receptor; P51684; CHO-K1 CCR6 PathHunter beta-arrestin, luminescence, CCL20-stimulated; inhibition, % at 20 µM; 340,000 tested, 0.49% active; AID 493098;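 active means compounds whose inhibition of the agonist-driven luminescence signal at 20 µM reaches about 50%, limit read from the data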;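 further: cells stimulated with CCL20 at 14 nM final; plate controls were DMSO with CCL20 for no effect and DMSO without agonist for full effect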
APJ agonist – APJ receptor agonism; 330,000 tested, 0.11% active; AID 2520; activation, % at 20 µM; CHO-K1 APJ PathHunter beta-arrestin, luminescence; 0% DMSO wells, 100% apelin; P35414;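 active means activation more than six SD over the plate average, tested at 20 µM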;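 further: 0% = DMSO alone and 100% = apelin-13 at 10 nM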
Target sequence (P35414 whole entry, looked up): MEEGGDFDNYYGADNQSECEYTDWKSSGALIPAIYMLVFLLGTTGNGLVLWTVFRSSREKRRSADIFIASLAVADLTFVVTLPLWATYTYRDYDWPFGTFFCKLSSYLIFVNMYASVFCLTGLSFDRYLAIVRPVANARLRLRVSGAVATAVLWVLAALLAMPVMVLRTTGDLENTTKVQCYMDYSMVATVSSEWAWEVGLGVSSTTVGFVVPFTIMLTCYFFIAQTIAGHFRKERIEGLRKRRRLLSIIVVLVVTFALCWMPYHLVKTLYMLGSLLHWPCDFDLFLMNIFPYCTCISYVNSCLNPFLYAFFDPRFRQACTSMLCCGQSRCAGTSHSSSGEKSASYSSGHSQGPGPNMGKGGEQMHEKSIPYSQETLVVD
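system = engineered CHO-K1 APJ arrestin reporter cells | input = 1000 cells per well | timing = overnight seeding, 90 min compound at 25 °C, 1 h detection | measured by = enzyme-fragment complementation luminescence | read-out = beta-arrestin recruitment to APJ as agonist activity, luminescent signal | control set = negative DMSO alone, positive Apelin-13 at 10 nM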
EBI2 antag – EBI2 (human) antagonism. P32249. EBI2 beta-arrestin recruitment, luminescence, 7a,25-OHC stimulated. inhibition, % at 5 µM. 360,000 tested, 0.81% active. AID 651636; in the data active means inhibition above about 38%;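 further: enzyme fragment complementation signal reports receptor beta-arrestin coupling in cells; 0% = agonist plus DMSO wells and 100% = wells without agonist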
CXCR6 inh – blocks human CXCR6 beta-arrestin recruitment; O00574; CHO-K1 PathHunter CXCR6 beta-arrestin, luminescence; inhibition, % at 20 µM; 360,000 tested, 0.36% active; in the data active means inhibition above about 34%, passing the limit was not always enough;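 further: antagonist mode with CXCL16 agonist at 10 nM final; 0% = 10 nM CXCL16 with DMSO and 100% = unstimulated wells without agonist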
APJ antagonist – APJ receptor antagonism. 330,000 tested, 0.32% active. CHO-K1 APJ beta-arrestin complementation, luminescence. inhibition, % at 20 µM. P35414;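 active means inhibition above about 40% at 20 µM, limit read from the data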;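 further: cells challenged with 10 nM apelin-13 agonist together with compound; plate controls were apelin-13 plus DMSO wells for no effect and DMSO wells lacking apelin-13 for full effect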
APJ antag confirm – confirmation of human APJ apelin receptor antagonists; shares compounds with APJ antagonist; APJ beta-arrestin recruitment, luminescence, antagonist mode; inhibition, % at 20 µM; 950 tested, 66% active; AID 2766; in the data active means inhibition above about 50%
* = called active by the depositor; x = no result given. The list is not random: actives were taken first. Their share in the collection is about 1.5%.

SMILES	CCR6 antag	APJ agonist	EBI2 antag	CXCR6 inh	APJ antagonist	APJ antag confirm
COc1ccc(C(=O)CNc2cccc(F)c2)cc1	59.7*	-10.9	-0.5	34.7	45.0*	94.6*
COCCNC(=S)N/N=C(\C)c1ccc(Cl)c(Cl)c1	15.4	-3.8	2.3	1.0	10.8	x
N#Cc1c(N)n(CCc2ccc(F)cc2)c2nc3ccccc3nc12	20.1	-1.2	11.8	14.0	64.5*	-6.7
Cc1cc(C)nc(NNS(=O)(=O)c2ccc(Cl)cc2)n1	53.4*	-17.2	7.0	26.2	75.3*	112.6*
O=C(Cc1ccccc1)NCC(=O)OCC(=O)c1ccc(Cl)c([N+](=O)[O-])c1	90.9*	-11.1	16.9	48.3*	89.3*	143.7*
COc1cc(OC)cc(-c2nc(-c3ccccc3)no2)c1	0.2	-4.9	23.7	-1.8	5.4	x
Cn1c(NC(=S)Nc2ccccc2)nc2ccccc21	-19.4	-3.9	7.1	-9.6	40.7*	13.8
CNNC(=O)C(=O)NNS(=O)(=O)c1ccccc1	3.5	-4.4	-2.2	-5.0	-2.1	x
COc1ccc(CCNC(=O)c2nnn(-c3ccccc3OC)c2N)cc1OC	5.8	-1.0	-5.4	-4.3	8.8	x
CN1C(=O)/C(=C/c2ccc(O)c([N+](=O)[O-])c2)N(C)C1=S	56.8*	-8.4	2.5	43.1*	46.4*	84.8*
Cn1c(=O)n(CCOc2ccccc2Cl)c2ccccc21	8.9	-4.3	0.1	14.3	1.9	x
C=CCn1c(-c2ccccc2OC)n[nH]c1=S	4.6	-2.6	-11.9	0.4	4.8	x
O=C(CCC(=O)OCC(=O)c1cccc([N+](=O)[O-])c1)Nc1ccccc1Cl	61.5*	-13.1	11.7	29.8	68.3*	111.7*
O=C1CCN(C(=O)Cc2ccccc2)c2ccccc21	x	x	-5.9	-13.8	x	x
CCOC(=O)C1=C(C)NC(=O)NC1c1c(C)nn(-c2ccccc2)c1Cl (stereo not drawn)	3.0	1.4	-6.7	0.7	44.4*	13.6
Cc1c(Cl)cccc1NC(=S)NCc1ccc(F)cc1	3.9	2.0	-4.8	-9.3	-2.5	x
COc1ccc(OC)c(NC(=O)CS(=O)(=O)Cc2ccccc2)c1	4.5	-2.0	1.9	-7.3	-53.4	x
CCCOc1ccc(C2C(=O)N(C3CCCCC3)CC(=O)N2CCCOCC)cc1OC (stereo not drawn)	-3.8	-5.8	-4.9	-5.9	-4.0	x
CCOC(=O)c1ccc(S(=O)(=O)N2CCN(CCC#N)CC2)cc1	0.9	-3.8	-11.9	-8.9	-43.7	x
O=C(Nc1ccccc1)N1CCCC(c2nc(-c3ccc(F)cc3)no2)C1 (stereo not drawn)	-6.0	1.7	6.1	-10.4	-2.4	x
O=C(NC(=S)Nc1cccc(Cl)c1N1CCCCC1)c1ccc2c(c1)OCCO2	28.5	1.4	19.6	10.4	44.5*	38.3
Nc1c(C(=O)NCc2ccco2)c2nc3ccccc3nc2n1CCc1ccc(F)cc1	-4.1	-10.3	3.2	5.5	55.1*	-11.7
COc1cc([N+](=O)[O-])ccc1NC(=S)NNC(=O)CCC(=O)Nc1ccccc1Cl	33.8	-13.7	7.3	31.0	44.5*	50.9*
O=C(CN1CCNCC1)Nc1ccc(Oc2ccccc2)cc1	-0.8	5.1	-15.9	-13.9	17.4	x
COc1ccccc1NCC(=O)c1ccc(Cl)cc1	71.0*	-15.8	-2.7	37.9	72.2*	110.4*
SMILES	CCR6 antag	APJ agonist	EBI2 antag	CXCR6 inh	APJ antagonist	APJ antag confirm
CCOc1ccc(CCNC(=O)C2CCCN(S(=O)(=O)N3CCCCC3)C2)cc1OCC (stereo not drawn)	x	x	-8.9	9.7	x	x
O=S(=O)(c1ccc2c(c1)OCCCO2)N1CCNCC1	5.5	-2.7	-5.9	2.5	9.9	x
Cc1ccc(O)c(-c2cc(C(=O)NCc3ccc4c(c3)OCO4)[nH]n2)c1	11.3	-3.5	7.8	-5.0	45.3*	-2.8
COc1cccc(OCc2nc3ccccc3c(=O)n2N)c1	-10.6	-1.7	-13.5	2.4	42.8*	-31.5
O=S(=O)(Cc1cc(Sc2ccc(Cl)cc2)nc(-c2ccccc2)n1)c1ccccc1	12.0	-0.4	30.9	7.0	16.5	x
COc1ccc(C(=O)CNc2ccccc2CO)cc1	91.5*	-7.8	4.4	17.7	40.1*	148.5*
Cc1ccc(N=C2C(=O)Nc3c(C)cccc32)cc1	58.2*	-8.9	11.4	18.1	42.6*	94.7*
C=CCn1c(=O)[nH]c2cc(C(=O)N3CC=C(c4ccccc4)CC3)ccc2c1=O	11.6	-4.5	0.9	-16.8	52.5*	-12.9
CCc1noc(C)c1C(=O)NC1CC(C)(C)Cc2c1cnn2-c1ccccc1 (stereo not drawn)	x	-7.0	-2.1	7.6	41.2*	25.2
Cc1cc(C)c2c(CN3CCCCCCC3)cc(=O)oc2c1	x	x	-0.8	3.4	x	x
COc1ccc(NC(=O)COC(=O)CCc2nc3ccccc3c(=O)[nH]2)c(OC)c1	-0.8	2.3	-8.4	-0.6	40.5*	31.3
COC(=O)c1ccccc1-c1ccc(/C=N/NC(=O)c2cc3ccccc3o2)o1	2.7	0.9	3.8	-2.2	-10.1	x
O=C(NC(O)C(=O)c1ccccc1)c1cccs1 (stereo not drawn)	40.8	-11.4	-1.7	20.9	48.1*	25.1
COC(CNC(=O)c1ccc2c(c1)ncn2-c1ccc(F)c(F)c1)OC	5.4	1.6	-6.0	-8.1	18.6	x
COCCCNC(=O)c1sc2ncnc(N3CCc4ccccc4C3)c2c1C	-17.8	-3.5	11.6	-2.0	9.0	x
ON1C(c2ccc(Cl)cc2Cl)N(O)[C@H]2CCCC[C@H]21 (stereo partly drawn)	79.9*	-9.3	-4.9	8.4	55.2*	85.4*
CCn1c(CO)nc2c1c(=O)[nH]c(=O)n2Cc1ccccc1	63.5*	-7.5	14.6	46.3*	52.6*	84.5*
O=c1c2ccccc2sn1-c1ccc(F)cc1	12.7	0.4	11.8	-4.9	-9.9	x
COCCCNc1nc(N)c([N+](=O)[O-])c(Nc2ccccc2OC)n1	14.8	-1.9	3.8	3.1	2.0	x
O=C(OCC(=O)N(Cc1ccccc1)C1CCS(=O)(=O)C1)c1cc2c(s1)CCCC2 (stereo not drawn)	27.6	1.4	8.9	2.1	17.6	x
CS(=O)(=O)c1ncc(Cl)c(C(=O)Nc2ccc(N3CCOCC3)cc2)n1	44.1	-0.3	2.2	25.1	22.2	x
O=C(COC(=O)c1cnccn1)c1cccc([N+](=O)[O-])c1	52.8*	-13.4	3.0	32.5	41.9*	79.4*
